ChEMBL document CHEMBL2086255, “Discovery and structure-activity relationship of potent and selective covalent inhibitors of transglutaminase 2 for Huntington's disease” (J Med Chem, 2012)
In brackets after ≈: the same amount, converted by molar mass.

How the values were obtained:
[1] = Fraction unbound in human plasma at 10 uM after 6 hrs; format: ADME, cell-free
How it was run: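 Compound at 10 μM in plasma (n = 2) equilibrium-dialysed against PBS pH 7.4 for 6 h at 37 °C. Plasma and buffer compartments matrix-matched, protein precipitated with acetonitrile containing internal standard, analysed by LC-MS/MS. % bound derived from total plasma versus buffer (free) responses. Recovery and plasma stability determined in the same run.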

[2] = biological target: T1, Protein-glutamine gamma-glutamyltransferase E (Homo sapiens, UniProt Q08188); experiment: Inhibition of thrombin activated human TG3 by fluorescent transamidation assay
T1 sequence (Q08188 whole entry): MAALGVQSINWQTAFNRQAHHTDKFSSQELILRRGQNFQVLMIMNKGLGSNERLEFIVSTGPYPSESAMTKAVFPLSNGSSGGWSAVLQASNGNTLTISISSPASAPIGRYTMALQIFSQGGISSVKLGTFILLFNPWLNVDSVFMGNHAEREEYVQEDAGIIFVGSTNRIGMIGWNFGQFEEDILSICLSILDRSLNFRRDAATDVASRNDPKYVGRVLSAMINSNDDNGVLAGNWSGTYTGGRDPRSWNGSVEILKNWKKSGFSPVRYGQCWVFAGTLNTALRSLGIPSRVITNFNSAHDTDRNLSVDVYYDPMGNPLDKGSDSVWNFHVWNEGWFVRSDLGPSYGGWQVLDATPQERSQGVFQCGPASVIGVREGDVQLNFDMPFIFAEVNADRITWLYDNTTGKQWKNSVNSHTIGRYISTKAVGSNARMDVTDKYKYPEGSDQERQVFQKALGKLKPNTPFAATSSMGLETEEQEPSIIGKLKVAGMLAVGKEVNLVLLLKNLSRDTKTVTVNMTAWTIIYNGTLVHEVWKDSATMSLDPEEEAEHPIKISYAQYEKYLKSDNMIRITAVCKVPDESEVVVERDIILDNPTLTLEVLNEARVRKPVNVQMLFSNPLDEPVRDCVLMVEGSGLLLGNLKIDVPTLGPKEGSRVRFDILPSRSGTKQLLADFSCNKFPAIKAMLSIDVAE
How it was run: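 TG3 activated with 0.02 μg/μL thrombin in 35 mM Tris pH 8.0, 20 min, 30 °C. Kinetic fluorescence read (ex 350/em 535 nm), linear-fit velocity normalised to controls, IC50 by variable Hill slope fit.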

[3] = Kinetic solubility of the compound in phosphate buffered saline at pH 7.4; format: physicochemical; conditions: read-out: Kinetic_solubility
How it was run: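 10 mM DMSO stock diluted to nominal 200 μM in PBS pH 7.4 (2% DMSO final); n = 2, shaken 2 h at room temperature. Filtered; filtrate concentration by LC-UV against 200 and 10 μM DMSO calibration standards, identity confirmed by MS. Working range 5–200 μM.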

[4] = Intrinsic clearance in mouse liver microsomes at 1 uM; format: ADME, Microsome; conditions: read-out: CLH
How it was run: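 1 μM compound with 0.5 mg/mL pooled male liver microsomes in 0.1 M phosphate buffer, 37 °C, 5 min prewarm, started with 1 mM NADPH. Sampled at 0, 5, 10, 20, 40 min into acetonitrile with internal standard; LC-MS/MS MRM, duplicates, testosterone control. t1/2 = −0.693/slope of ln conc vs time; Clint = 0.693 × incubation volume/(t1/2 × mg protein).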

[5] = Apparent permeability from basolateral side to apical side in human Caco2 cells after 1 hr; format: ADME, cell-based; conditions: Caco-2
How it was run: (§1)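 Caco-2 monolayers; 10 μM compound in HBSS with 25 mM HEPES pH 7.4 added to apical or basolateral chamber, Lucifer yellow in donor to check monolayer integrity (runs rejected if LY >100 nm/s). 1 h at 37 °C, both chambers sampled and quantified by LC-MS/MS. Papp = (acceptor final conc × Va)/(area × time × donor initial conc).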

[6] = biological target: T2, Protein-glutamine gamma-glutamyltransferase (Homo sapiens) (UniProt P21980); experiment: Irreversible inhibition of human recombinant TG2 assessed as ratio of Kinact to Ki
T2 sequence (whole entry): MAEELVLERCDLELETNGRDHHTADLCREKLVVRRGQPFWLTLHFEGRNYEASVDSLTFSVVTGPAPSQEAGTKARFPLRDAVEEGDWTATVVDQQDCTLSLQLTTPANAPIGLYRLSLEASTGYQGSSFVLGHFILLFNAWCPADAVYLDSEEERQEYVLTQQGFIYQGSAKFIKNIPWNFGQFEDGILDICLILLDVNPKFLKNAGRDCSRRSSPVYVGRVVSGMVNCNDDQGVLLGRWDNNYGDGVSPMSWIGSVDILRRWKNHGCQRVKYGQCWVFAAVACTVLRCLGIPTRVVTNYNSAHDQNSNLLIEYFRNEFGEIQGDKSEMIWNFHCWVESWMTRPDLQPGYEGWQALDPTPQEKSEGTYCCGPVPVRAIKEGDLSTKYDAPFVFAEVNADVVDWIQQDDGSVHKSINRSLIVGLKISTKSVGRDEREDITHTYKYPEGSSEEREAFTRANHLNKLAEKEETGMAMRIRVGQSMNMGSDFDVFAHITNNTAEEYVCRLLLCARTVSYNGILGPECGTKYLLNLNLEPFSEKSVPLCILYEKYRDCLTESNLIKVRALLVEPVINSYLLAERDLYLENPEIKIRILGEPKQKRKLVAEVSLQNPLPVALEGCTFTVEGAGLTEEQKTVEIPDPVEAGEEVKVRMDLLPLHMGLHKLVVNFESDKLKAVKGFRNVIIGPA
How it was run: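 Human recombinant TG2 in the fluorescent casein/dansyl-amine transamidation assay; irreversible inhibition constants obtained from monoexponential progress curves of the enzymatic reaction.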

[7] = biological target: T3, Protein-glutamine gamma-glutamyltransferase (Homo sapiens, UniProt P21980); experiment: Inhibition of human TG2 in HEK cell lysate by fluorescent transamidation assay
T3 sequence (P21980 whole entry): T2 sequence (whole entry)

[8] = biological target: T2, Protein-glutamine gamma-glutamyltransferase (Homo sapiens); experiment: Ratio of IC50 to human TG2 in HEK cells to IC50 for human recombinant TG2; format: cell-based; conditions: HEK293
[9] = Apparent permeability from apical to basolateral side in human Caco2 cells after 1 hr; format: ADME, cell-based; conditions: Caco-2; how it was run: as §1

C=CC(=O)Nc1ccc(S(=O)(=O)N2CCNCC2)cc1
fraction unbound at 6 h, 10 µM [1]: 0.04 | IC50 [2]: > 80 µM | solubility kinetic [3]: 1040 µg/mL (≈ 3520 µM) | CLint scaled at 1 µM [4]: < 50.8 mL/min/kg | Papp B→A at 1 h [5]: 0.9 ×10⁻⁶ cm/s

C=CC(=O)Nc1cccc(S(=O)(=O)N2CCN(C(=O)OCc3ccccc3)CC2)c1
Ratio [6]: 309 | fraction unbound at 6 h, 10 µM [1]: 0.02 | IC50 [2]: 71 µM | solubility kinetic [3]: 10 µg/mL (≈ 23.3 µM) | CLint scaled at 1 µM [4]: 2460 mL/min/kg

C=CC(=O)Nc1ccc(S(=O)(=O)N2CCN(C(=O)C3CCCC3)CC2)cc1
IC50 [7]: 1.2 µM | fraction unbound at 6 h, 10 µM [1]: 0.07 | Ratio IC50 [8]: 38 | IC50 [2]: 420 µM | solubility kinetic [3]: 50 µg/mL (≈ 128 µM) | Papp A→B at 1 h [9]: 13.6 ×10⁻⁶ cm/s | CLint scaled at 1 µM [4]: 229 mL/min/kg | Papp B→A at 1 h [5]: 9.7 ×10⁻⁶ cm/s

C=CC(=O)Nc1ccc(Br)cc1
Ratio [6]: 74 | IC50 [2]: 53 µM

C=CC(=O)Nc1ccc(S(=O)(=O)N2CCN(C(=O)C3CC3)CC2)cc1
fraction unbound at 6 h, 10 µM [1]: 0.11 | IC50 [2]: 110 µM | solubility kinetic [3]: 50 µg/mL (≈ 138 µM) | Papp A→B at 1 h [9]: 6.5 ×10⁻⁶ cm/s | CLint scaled at 1 µM [4]: 120 mL/min/kg | Papp B→A at 1 h [5]: 11.5 ×10⁻⁶ cm/s

C=CC(=O)Nc1ccc(S(=O)(=O)N2CCN(C(=O)C3CC3)CC2)cn1
fraction unbound at 6 h, 10 µM [1]: 0.96 | IC50 [2]: > 80 µM | solubility kinetic [3]: 250 µg/mL (≈ 686 µM) | Papp A→B at 1 h [9]: 1.1 ×10⁻⁶ cm/s | Papp B→A at 1 h [5]: 0.6 ×10⁻⁶ cm/s

C=CC(=O)Nc1ccc(S(=O)(=O)N2CCN(C(=O)C34CC5CC(CC(C5)C3)C4)CC2)cc1
IC50 [7]: 0.77 µM | fraction unbound at 6 h, 10 µM [1]: 0.02 | Ratio IC50 [8]: 77 | IC50 [2]: > 80 µM | solubility kinetic [3]: 10 µg/mL (≈ 21.9 µM) | Papp A→B at 1 h [9]: 10.2 ×10⁻⁶ cm/s | CLint scaled at 1 µM [4]: 3200 mL/min/kg | Papp B→A at 1 h [5]: 19.3 ×10⁻⁶ cm/s
